Entries after “also recorded” stand apart in the source; their conditions may differ. Read-outs that look alike come from different tables or passages of the source. Positions of bridges follow the written chain, without caps; N, C: chain ends. Non-standard residues stand in square brackets, D forms with d. Residues, ends and D or L forms follow the SMILES beside them. No end group written: not given here. *: point of attachment. S5 = C=CCCC[C@](C)(N)C(=O)O; code λ = not defined here; Dap = NC[C@H](N)C(=O)O; ClAc = O=C(CCl)*

Sequences and labels used below:
B13: hBfl-1ΔTm(1–149) (domain or fragment)
chain: MTDCEFGYIYRLAQDYLQCVLQIPQPGSGPSKTSRVLQNVAFSVQKEVEKNLKSCLDNVNVVSVDTARTLFNQVMEKEFEDGIINWGRIVTIFAFEGILIKKLLRQQIAPDVDTYKEISYFVAEFIMNNTGEWIRQNGGWENGFVKKFE

Assay [1] deals with T1, hBfl-1 (Homo sapiens, UniProt Q16548).
T1 sequence (Q16548 with tags, fused parts or gaps): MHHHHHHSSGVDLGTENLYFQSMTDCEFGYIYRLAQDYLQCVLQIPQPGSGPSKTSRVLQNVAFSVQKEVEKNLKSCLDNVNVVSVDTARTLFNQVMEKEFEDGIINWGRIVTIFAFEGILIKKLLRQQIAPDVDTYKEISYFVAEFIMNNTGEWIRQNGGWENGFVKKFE
Description: Covalent adduct formation by SDS gel electrophoresis. The class given is binding. As to conditions: hBfl-1 10 μM, equimolar peptide, 15 min to 2 h. An outline of the steps:
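Synthetic peptide and human Bcl-2 family protein were incubated together at equimolar 10 μM. hBfl-1 (10 μM) was sampled with or without peptide at 15 min, 30 min, 1 h and 2 h. Samples were resolved by SDS-PAGE and stained with Coomassie.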

The target in assay [2] is T1, hBfl-1. Description: DELFIA displacement of biotinylated BID BH3 peptide from hBfl-1. It is filed as binding. As to conditions: hBfl-1 versus hMcl-1.
In assay [3] the target is Recombinant hBcl-2 protein (human). The experiment in a line: DELFIA displacement assay.
Assay [4] concerns the target Bcl-xL ΔTM (Bcl-xL deletion mutant lacking the transmembrane domain) (human). Description: DELFIA displacement assay.
Assay [5] concerns the target T1, hBfl-1. Description: Isothermal titration calorimetry against hBfl-1. As to conditions: VP-ITC, reverse fashion (protein titrated into compound), 25 °C, PBS + 10% DMSO. The class given is binding.
Assay [6] concerns primary CLL cells. It is filed as cell-based, human. The conditions noted are these: primary CLL cells alone or cocultured with stroma-NK-tert cells, 48 h. In short, it runs like this: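 Primary CLL cells were taken as PBMC from heparinized patient blood by Ficoll density gradient, using samples >95% CD5+/CD19+. They were cultured in RPMI with 10% heat-inactivated FBS at 3 × 10^5 cells/well, 37 °C, 5% CO2, alone or on bone-marrow NK-tert stroma ([…]), with test compound for 48 h. Cells were gated CD19/CD5 (4 °C, 30 min), stained with DiOC6 (30 min, 37 °C), and analysed by flow cytometry as % SIA.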

For assay [7], the target named is B13. Description: DELFIA displacement assay.
Assay [8] has as its target hMcl-1 (172–323) (human, UniProt Q07820 172-323). The experiment in a line: DELFIA displacement assay.
The target in assay [9] is Bcl-xL ΔTM (Bcl-xL deletion mutant lacking the transmembrane domain) (human). Description: DELFIA displacement assay. This is another data set of the same source.
Assay [10] has as its target T2, hMcl-1 (172–323) (human), Q07820.
T2 chain: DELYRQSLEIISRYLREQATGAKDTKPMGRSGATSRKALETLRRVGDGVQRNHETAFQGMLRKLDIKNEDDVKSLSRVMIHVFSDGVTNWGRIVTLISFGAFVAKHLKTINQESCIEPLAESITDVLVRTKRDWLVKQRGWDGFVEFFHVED
The experiment in a line: DELFIA displacement assay.

Assay [11] concerns the target Recombinant hBcl-2 protein (human). Description: DELFIA displacement assay. The source holds these as a separate data set.
In assay [12] the target is T3, hBfl-1ΔTm(1–149) (human).
T3 chain: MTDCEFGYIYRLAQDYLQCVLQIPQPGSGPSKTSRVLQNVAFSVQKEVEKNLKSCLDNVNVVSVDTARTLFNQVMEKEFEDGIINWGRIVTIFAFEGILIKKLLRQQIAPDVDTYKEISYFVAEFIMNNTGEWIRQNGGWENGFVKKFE
The experiment in a line: DELFIA displacement assay.

Assay [13] addresses 130E7 (covalent hBIM derived BH3 peptide, Ac-λ…-NH2) (human). The experiment in a line: ITC. On the technique in general: ITC needs no label: the signal is the heat of the interaction.
The target in assay [14] is B13. Description: ITC.
In assay [15] the target is T4, biotin-BID (Biotin-lc-EDIIRNIARHLAQVGDSMDR-NH2) (N-terminal biotin-lc (aminohexanoic acid); C-terminal amide).
T4 peptide: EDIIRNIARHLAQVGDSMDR
Description: DELFIA displacement assay.

As to Ac-CATQLRRFGDKLNFRQKLLN-NH2 [hNOXA], the “covalent complex with hBfl-1 (SDS-PAGE, Coomassie)” value in assay [1] is given as “formed a covalent complex”. Moreover, the “increased affinity for hBfl-1 over hMcl-1” value in assay [2] is “over 2 orders of magnitude”.

As for NOXA A (Ac-…-NH2) (peptide), the half-maximal inhibitory concentration (IC50) in assay [3] and in assay [4] was greater than 1000 nM throughout.

`CC[C@H](C)[C@H](NC(=O)[C@H](CNC(=O)CCl)NC(C)=O)C(=O)N[C@@H](C)C(=O)N[C@@H](CCC(N)=O)C(=O)N[C@@H](CCC(=O)O)C(=O)N[C@@H](CC(C)C)C(=O)N[C@@H](CCCNC(=N)N)C(=O)N[C@@]1(C)CCC/C=C\CCC[C@@](C)(C(=O)N[C@@H](Cc2ccccc2)C(=O)N[C@@H](CC(N)=O)C(=O)N[C@@H](C)C(=O)N[C@@H](Cc2ccc(O)cc2)C(=O)N[C@@H](Cc2ccc(O)cc2)C(=O)N[C@@H](C)C(=O)N[C@@H](CCCNC(=N)N)C(=O)N[C@@H](CCCNC(=N)N)C(N)=O)NC(=O)[C@H](CC(=O)O)NC(=O)CNC(=O)[C@H]([C@@H](C)CC)NC1=O` [130D11] (Ac-[Dap](ClAc)IAQELR[S5]IGD[S5]FNAYYARR-NH2; staple (Z) 8-12): the “ITC KD hBfl-1” value in [5] is “not detected; also recorded: no significant binding”.

With `Nc1nc(F)nc2c1ncn2[C@@H]1O[C@H](CO)[C@@H](O)[C@@H]1O` [fludarabine], the “single agent activity (% SIA), in words” value in assay [6] is listed as “limited activity”.

As for `COc1cc([C@@H]2c3cc4c(cc3[C@@H](O[C@@H]3O[C@@H]5CO[C@@H](C)O[C@H]5[C@H](O)[C@H]3O)[C@H]3COC(=O)[C@H]23)OCO4)cc(OC)c1O` [etoposide], the “single agent activity (% SIA), in words” value in assay [6] is “limited activity”.

For NOXA B (Ac-…-NH2) (peptide), the 50% inhibitory concentration (IC50) in [3] and in [4] was greater than 1000 nM throughout.

B1: hNOXA (Ac-…-NH2) (peptide)
peptide: Ac-CATQLRRFGDKLNFRQKLLN-NH2
With B1, the IC50 in [3] and in [4] was greater than 1000 nM throughout.

B2: NOXA B (Ac-PADLKDECAQLRRIGDKVNL-NH2) (peptide)
peptide: Ac-PADLKDECAQLRRIGDKVNL-NH2
Molecule B2 gave a half-maximal inhibitory concentration (IC50) in assay [7] of 431 nM.

B3: cyc_hNOXA (Ac-CATQLRRFGDKLNFRQKLLNLISKLFC-NH2) (peptide)
peptide: Ac-CATQLRRFGDKLNFRQKLLNLISKLFC-NH2
modifications: also: cyclic (cyc_), mode of cyclisation not given here
B3: the concentration for half-maximal inhibition (IC50) in [8] turned out to be 344 nM; in [7] it was 86 nM.

B4: λ_hNOXA (Ac-λ…-NH2) (peptide)
chain: Ac-[code λ]ATQLRRFGDKLNFRQKLLN-NH2
modifications: reading uncertain
In the case of B4, the IC50 in assay [9] was greater than 1000 nM; in assay [10], 233 nM; in assay [11], greater than 1000 nM; in [12], 287 nM.

B5: hMcl-1 (172-323), Q07820 172-323 (domain or fragment)
chain: DELYRQSLEIISRYLREQATGAKDTKPMGRSGATSRKALETLRRVGDGVQRNHETAFQGMLRKLDIKNEDDVKSLSRVMIHVFSDGVTNWGRIVTLISFGAFVAKHLKTINQESCIEPLAESITDVLVRTKRDWLVKQRGWDGFVEFFHVED
Consider B5, for which the dissociation constant (Kd) in assay [13] was determined as 2 nM.

B6: hNOXAs (Ac-…-NH2) (peptide)
peptide: Ac-CATQLRRFGDKLN-NH2
On to B6, for which the half-maximal inhibitory concentration (IC50) in assay [3] and in assay [4] was greater than 1000 nM each time.

B7: hNOXA (Ac-CATQLRRFGDKLNFRQKLLN-NH2) (peptide)
peptide: Ac-CATQLRRFGDKLNFRQKLLN-NH2
Consider B7, for which the results for the IC50 in assay [8] and in [7] were 228 nM and 7.5 nM, respectively.

B8: 130G4 (peptide)
chain: PRRPRRPRRPRRPRR[Dap](ClAc)IAQELRRIGDEFNAYYARR
As for B8, binding in [14] was put at a Kd of 23 nM. This lies in the double-digit nanomolar range.

B9: 130E7 (peptide)
chain: [Dap](ClAc)IAQELRRIGDEFNAYYARR
For B9, the dissociation constant Kd in assay [14] turned out to be 2.6 nM.

B10: hNOXAs (Ac-CATQLRRFGDKLN-NH2) (peptide)
peptide: Ac-CATQLRRFGDKLN-NH2
Take B10: the IC50 in assay [8] was greater than 1000 nM; in assay [7], 15 nM.

B11: C1A_hNOXAs (Ac-AATQLRRFGDKLN-NH2) (peptide)
peptide: Ac-AATQLRRFGDKLN-NH2
B11: the IC50 in assay [8] and in assay [7] was greater than 1000 nM in each case.

B12: NOXA A (Ac-AELPPEFAAQLRKIGDKVYC-NH2) (peptide)
peptide: Ac-AELPPEFAAQLRKIGDKVYC-NH2
The molecule B12 registered a half-maximal inhibitory concentration (IC50) in assay [7] greater than 1000 nM.

As to B13, the binding result in assay [15] is “binds”.

B14: homo_hNOXA (Ac-h…-NH2) (peptide)
chain: Ac-[code h]ATQLRRFGDKLNFRQKLLN-NH2
Take B14: the half-inhibitory concentration (IC50) in assay [9] is greater than 1000 nM; in [10] it was 266 nM; in assay [11], greater than 1000 nM; in [12], 83 nM.

What is called IC50 is the point on the concentration scale where inhibition reaches its midpoint. As a reminder, the Kd is the free concentration of one partner at which half of the binding sites on the other are occupied at equilibrium, for simple one-to-one binding. Lower therefore signals tighter binding.

Values taken from PMC5320539 (ACS Chemical Biology, 2016).
